Test results reported in ChEMBL document CHEMBL1156917, “Stereoselective synthesis of desloratadine derivatives as antagonist of histamine” (Bioorg Med Chem, 2010).

Columns and labels:
Format in all cases: functional, tissue-based
[1] = molecular target: Histamine H1 receptor (Cavia porcellus) (UniProt P31389); experiment: Antagonist activity at histamine H1 receptor in Dunkin-Hartley guinea pig ileum assessed as inhibition of histamine-induced contractions at 3 umol/L; conditions: at 3 µM
In short: (§1)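 Ileum segments (2 cm) were taken from stunned animals and mounted in an organ bath under 1 g initial load. The bath held Tyrode's solution at 37 °C, continuously oxygenated. After 20 min stabilization, noncumulative submaximal histamine stimuli were given. Isometric contractions were recorded without compound and after 3-5 min incubation with compound.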

[2] = molecular target: Histamine H1 receptor (Cavia porcellus) (UniProt P31389); experiment: Antagonist activity at histamine H1 receptor in Dunkin-Hartley guinea pig ileum assessed as inhibition of histamine-induced contractions at 10 umol/L; conditions: at 10 µM; in short: as §1
[3] = molecular target: Histamine H1 receptor (Cavia porcellus) (UniProt P31389); experiment: Antagonist activity at histamine H1 receptor in Dunkin-Hartley guinea pig ileum assessed as inhibition of histamine-induced contractions at 30 umol/L; conditions: at 30 µM; in short: as §1

Sequence of Histamine H1 receptor (Cavia porcellus) (P31389 whole entry): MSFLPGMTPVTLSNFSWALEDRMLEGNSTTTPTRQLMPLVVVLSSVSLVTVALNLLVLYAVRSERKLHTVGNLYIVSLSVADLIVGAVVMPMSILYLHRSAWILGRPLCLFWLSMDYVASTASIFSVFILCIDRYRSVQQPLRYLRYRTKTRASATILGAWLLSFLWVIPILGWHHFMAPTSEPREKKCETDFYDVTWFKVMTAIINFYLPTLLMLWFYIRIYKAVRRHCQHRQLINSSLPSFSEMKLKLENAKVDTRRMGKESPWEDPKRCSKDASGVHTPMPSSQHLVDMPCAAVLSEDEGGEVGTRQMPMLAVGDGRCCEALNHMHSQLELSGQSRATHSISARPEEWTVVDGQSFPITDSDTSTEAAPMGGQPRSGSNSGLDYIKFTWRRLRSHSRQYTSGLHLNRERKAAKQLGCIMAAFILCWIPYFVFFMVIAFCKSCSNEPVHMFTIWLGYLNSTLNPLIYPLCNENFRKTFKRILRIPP

Row | SMILES | inhibition [1] | inhibition [2] | inhibition [3]
1 | COc1cc(/C=C2\OC(=O)C=C2CN2CCC(=C3c4ccc(Cl)cc4CCc4cccnc43)CC2)ccc1O | 4.67% | 42.5% | 62.6%
2 | CCOC(=O)N1CCC(=C2c3ccc(Cl)cc3CCc3cccnc32)CC1 | 15.7% | 33.4% | 64.7%
3 | O=C1C=C(CN2CCC(=C3c4ccc(Cl)cc4CCc4cccnc43)CC2)/C(=C/c2ccc(O)cc2)O1 | 3.54% | 41% | 65.6%
4 | O=C1C=C(CN2CCC(=C3c4ccc(Cl)cc4CCc4cccnc43)CC2)/C(=C/c2ccc(Cl)cc2)O1 | 37% | 51.3% | 66.7%
5 | CN(C)c1ccc(/C=C2\OC(=O)C=C2CN2CCC(=C3c4ccc(Cl)cc4CCc4cccnc43)CC2)cc1 | 61.6% | 77.6% | 82.3%
6 | O=C1C=C(CN2CCC(=C3c4ccc(Cl)cc4CCc4cccnc43)CC2)CO1 | 33.4% | 79% | 94.8%
7 | COc1cc(/C=C2\OC(=O)C=C2CN2CCC(=C3c4ccc(Cl)cc4CCc4cccnc43)CC2)cc(OC)c1OC | 4.23% | 32.9% | 52.8%
8 | Clc1ccc2c(c1)CCc1cccnc1C2=C1CCNCC1 | 47.4% | 77.7% | 80.4%
9 | O=C1C=C(CN2CCC(=C3c4ccc(Cl)cc4CCc4cccnc43)CC2)C(C(O)c2ccccc2)O1 (configuration not stated) | 42.7% |  | 
10 | O=C1C=C(CN2CCC(=C3c4ccc(Cl)cc4CCc4cccnc43)CC2)/C(=C/c2ccc(F)cc2)O1 | 6.99% | 19% | 30.6%
11 | COc1ccccc1C(O)C1OC(=O)C=C1CN1CCC(=C2c3ccc(Cl)cc3CCc3cccnc32)CC1 (configuration not stated) | 40.8% | 61.5% | 74.1%
12 | CS(=O)(=O)c1ccc(/C=C2\OC(=O)C=C2CN2CCC(=C3c4ccc(Cl)cc4CCc4cccnc43)CC2)cc1 | 12.4% | 50.4% | 71.9%
13 | COc1ccccc1/C=C1\OC(=O)C=C1CN1CCC(=C2c3ccc(Cl)cc3CCc3cccnc32)CC1 | 29.4% | 59.2% | 87.8%
